The list is not random: actives were taken first. Their share in the collection is about 5.4%.
T cruzi repl = T. cruzi replication inhibition | 300,000 tested, 1.4% active | inhibition, % (no concentration beside the values) | T. cruzi beta-gal in NIH3T3, luminescence, 90 h | AID 1885;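 active means mean inhibition across valid replicates above about 55%, limit read from the data; inconclusive means mean below that limit but half or more replicates reach it; inactive means mean below it, under half of replicates reach it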;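 further: signal also drops with host cell toxicity which is not excluded here; 0% = plate median of DMSO wells and 100% = zero luminescence signal; higher percent means less beta-gal luminescence so fewer parasites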
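Test system: β-gal T. cruzi (Tulahuen C4) inside NIH/3T3 cells / Quantity: 5,000 cells/well / Measured by: luminescence from GalScreen with 0.05% NP40, read after 60 min / Medium: DMEM plus 2% FBS / Measure: parasite load inhibition, % / Reagent: Tulahuen C4 trypomastigotes, 5000/well / Schedule: co-culture of at least 90 h after 3 h attachment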
SKKanGAS inh = blocks kanamycin growth of S. pyogenes SKKanGAS strain. BacTiter-Glo, 6 h. 300,000 tested, 1.3% active. inhibition, % at 7.5 µM;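 active means mean replicate score, as percent of positive control median, at least 50; inconclusive means mean below 50 but one replicate at or above 50; inactive means mean and every replicate below 50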;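 further: strain carries kanamycin resistance gene driven by streptokinase promoter and grows in 40 µg/ml kanamycin; loss of luminescence reflects streptokinase promoter inhibition or plain growth inhibition; 0% = median of DMSO wells and 100% = positive control at its reference dose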
Mdm2 MdmX PPI = inhibitors of human Mdm2/MdmX interaction. O15151+Q00987. SaOS-2 split-luciferase Mdm2/MdmX complementation, luminescence. inhibition, % at 8 µM. 330,000 tested, 3% active. AID 485346;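 active means inhibition of at least 50% at 8 µM in the primary screen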
Target sequence (O15151 whole entry, looked up): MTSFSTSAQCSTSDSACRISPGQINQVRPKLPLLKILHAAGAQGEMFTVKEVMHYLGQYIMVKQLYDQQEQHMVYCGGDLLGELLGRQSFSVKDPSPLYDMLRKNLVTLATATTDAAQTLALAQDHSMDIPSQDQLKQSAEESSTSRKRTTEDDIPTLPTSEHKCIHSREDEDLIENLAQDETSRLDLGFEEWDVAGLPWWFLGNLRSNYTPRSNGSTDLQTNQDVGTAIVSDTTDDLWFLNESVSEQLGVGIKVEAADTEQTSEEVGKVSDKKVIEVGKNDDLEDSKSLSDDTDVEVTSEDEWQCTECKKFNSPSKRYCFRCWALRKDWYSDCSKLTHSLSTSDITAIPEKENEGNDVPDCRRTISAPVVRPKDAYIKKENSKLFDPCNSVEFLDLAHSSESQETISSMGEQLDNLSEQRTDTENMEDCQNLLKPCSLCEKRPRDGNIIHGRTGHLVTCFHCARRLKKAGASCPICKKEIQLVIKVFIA
Target sequence (Q00987 whole entry, looked up): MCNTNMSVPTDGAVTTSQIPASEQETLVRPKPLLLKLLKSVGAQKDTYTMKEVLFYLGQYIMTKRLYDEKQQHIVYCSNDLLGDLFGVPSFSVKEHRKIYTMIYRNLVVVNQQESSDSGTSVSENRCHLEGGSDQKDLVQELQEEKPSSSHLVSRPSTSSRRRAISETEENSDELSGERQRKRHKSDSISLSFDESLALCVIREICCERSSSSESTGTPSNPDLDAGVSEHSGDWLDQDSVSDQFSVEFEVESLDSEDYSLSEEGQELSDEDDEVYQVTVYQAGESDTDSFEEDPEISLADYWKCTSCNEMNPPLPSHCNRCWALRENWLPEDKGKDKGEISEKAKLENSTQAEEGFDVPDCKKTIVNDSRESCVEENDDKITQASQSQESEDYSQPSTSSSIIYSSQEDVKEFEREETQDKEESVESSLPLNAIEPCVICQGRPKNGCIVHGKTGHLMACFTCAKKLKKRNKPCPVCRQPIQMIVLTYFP
aSyn UTR inh = 5' untranslated region of α-synuclein, MLPCN primary screen; alpha-synuclein 5'UTR reporter, inhibitor activity; inhibition, % (tested at 7.5 µM); 300,000 tested, 0.82% active; in the data active means inhibition above about 60%; inconclusive means no clear call, values can overlap the other calls;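 further: H4 neuroglioblastoma cells stably carrying SNCA 5'UTR luciferase fusion; 0% = DMSO wells and 100% = positive control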
CSC inhib = cancer stem cell inhibition | cancer stem cell-like cells viability, luminescence | inhibition, % at 7.5 µM | 300,000 tested, 1.1% active; in the data active means inhibition above about 75%; inconclusive means no clear call, values can overlap the other calls; tested in HMLE shEcad cells
Mdm2 MdmX conf = human Mdm2/MdmX binding inhibition, confirmed | shares compounds with Mdm2 MdmX PPI | luminescent assay | inhibition, % at 8 µM | 10,000 tested, 55% active | AID 489028; in the data active means inhibition above about 40%
Full FLuc ctr = full-length luciferase inhibition in Mdm2/MdmX counter-screen. shares compounds with Mdm2 MdmX PPI. SaOS-2 full-length luciferase counterscreen, luminescence. inhibition, % at 8 µM. 6,200 tested, 77% active;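 active means mean inhibition at 8 µM reaching about 37%, which flags the compound as non-specific, limit read from the data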;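 further: p53-null SaOS-2 cells with luciferase driven by a doxycycline-inducible promoter; compound on cells about two nights before reading with doxycycline added after day one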
The depositor's hits bear a star; u = inconclusive; x = no result shown.

SMILES | T cruzi repl | SKKanGAS inh | Mdm2 MdmX PPI | aSyn UTR inh | CSC inhib | Mdm2 MdmX conf | Full FLuc ctr
C/C(=N/NC(=O)c1ccc(C(C)(C)C)cc1)c1ccccn1 | 40 | 106* | 93* | 57 | 60 | 44* | 55*
CCCCn1c(CCc2ccccc2)nc2cc3[nH]c(=O)c(C(C)C)nc3cc21 | 35 | 34 | 51* | 10 | -1 | 12 | x
CC(=O)c1nn(-c2cccc(Br)c2)cc1C(=O)c1ccc(Br)cc1 | -10 | 6 | 56* | 30 | -2 | -7 | x
O=C(N/N=C/c1cc([N+](=O)[O-])ccc1N1CCNCC1)c1ccc([N+](=O)[O-])cc1 | -5 | 9 | 101* | -24 | -18 | 41* | 32
Cc1ccc2oc(-c3ccc(NC(=O)c4ccncc4)cc3O)nc2c1 | 4 | 8 | -55 | -49 | 1 | x | x
CC1(C)CC(NC(=O)c2cccc(S(=O)(=O)N(Cc3ccccc3)c3ccccc3)c2)CC(C)(C)N1 | 49 | -5 | 95* | -30 | 18 | 59* | 61*
Cc1ccc(Cl)cc1NC(=O)COC(=O)c1ccccc1O | -11 | -9 | 24 | 5 | 12 | x | x
CCNc1nc(NCC)n2c(SC(C(=O)Nc3cc(Cl)cc(Cl)c3)c3ccccc3)nnc2n1 (stereo unspecified) | 27 | 18 | 95* | 9 | u | -3 | x
O=C(Nc1cc(C(=O)N2CCN(c3ccccc3O)CC2)ccc1Cl)c1cccs1 | -18 | 0 | 19 | 15 | -13 | x | x
O=C(Cc1ccc(-c2ccccc2)cc1)Nc1ccccc1 | 22 | -4 | -31 | -28 | -10 | x | x
CC(Oc1ccccc1F)C(=O)Nc1ccc2ccccc2c1 (stereo unspecified) | -10 | -7 | 68* | 2 | 6 | 63* | 66*
O=C(CCl)N1N=C(c2ccco2)CC1c1ccco1 (stereo unspecified) | 1 | 3 | 97* | -1 | 8 | 49* | 31
O=C(N/N=C/c1ccc2c(c1)OCO2)c1cc(-c2ccncc2)nc2ccccc12 | -17 | 0 | 51* | -5 | 72 | 44* | 59*
Cc1cc(/C=N/Nc2ncnc(N)c2[N+](=O)[O-])c(C)n1-c1ccccc1 | 5 | 13 | 65* | 95* | 3 | 70* | 54*
CC(C)N(C(=O)[C@H]1C[C@H](CC(=O)NCCc2ccccn2)C(=O)N2CCc3c([nH]c4cc(CCC(=O)N(C)C)ccc34)[C@]12C)C(C)C | x | x | 15 | x | x | x | x
O=C1c2cccnc2C(Nc2ccc(F)c(Cl)c2)N1Cc1cccs1 (stereo unspecified) | 13 | -2 | 4 | 1 | 9 | x | x
C=C1c2cccc(C(F)(F)F)c2O[C@H](C(=O)OCC)[C@H]1OC | x | x | -1 | x | x | x | x
CC(C)Oc1ccc(C(=O)N/N=C/c2ccc(-c3ccc(S(=O)(=O)Nc4ncccn4)cc3)o2)cc1 | -6 | 13 | -11 | 5 | x | x | x
CCOC(=O)C1CCN(c2nc(-c3ccc(C)cc3)nc3ccccc23)CC1 | 22 | 2 | -14 | 2 | 13 | x | x
Cc1noc(C)c1CSc1nc2sc3c(c2c(=O)n1C)CCCC3 | 19 | 18 | -6 | 27 | x | x | x
COc1ccc(-c2cc(-c3ccccc3)nc(SC(C)C(=O)O)c2C#N)cc1 (stereo unspecified) | 27 | 32 | 1 | 12 | 16 | x | x
CCN(c1ccccc1)S(=O)(=O)c1ccc(Cl)c(NC(=O)Nc2ccc(Cl)cc2C#N)c1 | 12 | 8 | 99* | -10 | 9 | 99* | 56*
COc1ccccc1OCC(=O)/C=C1/N(C)c2ccccc2C1(C)C | 22 | 0 | 15 | 24 | 9 | x | x
COc1ccc(CNn2c(-c3ccccc3F)nc3ccccc3c2=O)cc1OC | 4 | 23 | 10 | -8 | -16 | x | x
CC1(C2(O)CCCCC2)NCCc2ccccc21 (stereo unspecified) | x | x | 14 | x | x | x | x
SMILES | T cruzi repl | SKKanGAS inh | Mdm2 MdmX PPI | aSyn UTR inh | CSC inhib | Mdm2 MdmX conf | Full FLuc ctr
C/C=C/C(=O)N[C@@H]1c2ccccc2CC[C@@H]1OCc1ccccc1 | x | x | 6 | x | x | x | x
COCC(=O)NCc1ccc2c(c1)cc(C)n2C | 3 | 0 | 2 | 2 | -8 | x | x
COc1ccc(/C=C2\SC(=S)N(Cc3cccnc3)C2=O)cc1C | -5 | -14 | 59* | -127 | 80* | 32 | x
COc1cc(OC)c2c(-c3cccc(-c4ccc(OC)c(F)c4)c3)cc(=O)oc2c1 | x | x | 68* | x | x | 49* | 104*
CCCC[C@H](CN[C@@H](CNC)[C@H](C)CC)NCCC12CCC(CC1)C2 | 31 | 0 | 98* | -43 | 10 | 98* | 50*
COc1ccc(-c2cc(-c3ccccc3)c(C#N)c(SCC(=O)O)n2)cc1 | -4 | 9 | 1 | 6 | 16 | x | x
CC1CCN(C(=O)c2nc[nH]c2C(=O)N2CCC(C)CC2)CC1 | x | x | 22 | x | -3 | x | x
O=c1[nH]c2ccccc2c2oc(CCl)nc12 | 5 | 2 | 78* | -34 | 4 | 52* | 54*
COc1ccc(NC(=O)Nc2nnc(Cc3ccccc3)s2)cc1 | -3 | -6 | 4 | -23 | 16 | x | x
CCc1c(C2(O)CCCCC2)[nH]c2ccc(C(F)(F)F)cc12 | 10 | 69* | 82* | 46 | 84* | 37 | x
COc1cccc(NC(=S)N(CCCN2CCCC2)Cc2cccn2Cc2ccc(Cl)cc2)c1 | 20 | 0 | 56* | -9 | 35 | 23 | x
COc1cc(C#N)c(N=C(SCC#N)N2CCOCC2)cc1OC | -10 | 3 | 8 | 23 | -13 | x | x
C=CC[C@@H](CC(=O)N[C@H](CO)Cc1ccccc1)C(=O)NC[C@H](OC(=O)[C@@H](CC=C)Cc1ccc(F)cc1)c1ccccc1 | x | x | 59* | x | -6 | 55* | 62*
Nc1ccc(-c2nc(-c3ccccc3)nc3ccccc23)cc1 | 5 | 0 | 0 | 33 | 40 | x | x
CC(=O)c1cccc(NC(=O)CSCc2ccccc2)c1 | -17 | -1 | -21 | -100 | -15 | x | x
CCOC(=O)c1sc(N(Cc2ccccc2)C(=O)COC(=O)c2ccccc2O)nc1C | 8 | 5 | -23 | -39 | -2 | x | x
C/C(=C\c1ccc(C(=O)O)cc1)c1ccc2c(c1)C(C)(C)CCC2(C)C | x | x | 58* | x | 101* | 52* | 44*
O=C(NCc1cccs1)C1CCN(c2ccc(S(=O)(=O)N3CCOCC3)cc2Cl)CC1 | -22 | 5 | 63* | 24 | 59 | 43* | 91*
CC(C)(CO)NS(=O)(=O)c1ccc2c(c1)Cc1cc(S(=O)(=O)NC(C)(C)CO)ccc1-2 | 2 | 3 | 7 | -7 | 5 | x | x
